Assay results as given in ChEMBL document CHEMBL4038284, “Synthesis of novel quinoline-based 4,5-dihydro-1H-pyrazoles as potential anticancer, antifungal, antibacterial and antiprotozoal agents” (Eur J Med Chem, 2017).
Values after ≈ are worked out from the molar mass of the structure shown.

Tests used:
Escherichia coli = assay: Antibacterial activity against Escherichia coli ATCC 25922 after 24 hrs by resazurin dye based microdilution assay; assay type: functional; details: ATCC 25922, 24 h
Method in brief: (§1)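 MIC taken as the lowest concentration giving visible inhibition and/or by resazurin (1 mg/mL). Gentamicin was the control. Run in duplicate, repeated at least three times.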

Cryptococcus neoformans [1] = assay: Growth inhibition of Cryptococcus neoformans ATCC 32264 at 250 ug/ml incubated for 48 hrs under dark condition by broth microdilution method relative to control; assay type: functional; details: ATCC 32264, 48 h, read-out: GI
Method in brief: (§2)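 CLSI M27-A3 broth microdilution in RPMI-1640, DMSO ≤1%. Inoculum 1-5 × 10^3 CFU/mL. Incubated 48 h at 30 °C, dark. % inhibition = 100 − (OD405 test − sterility control)/(OD405 growth control − sterility control), with growth and sterility control wells. Triplicate.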

Leishmania panamensis = assay: Antileshmanial activity against EpiR/GFP fused Leishmania panamensis MHOM/CO/87/UA140 intracellular amastigotes infected in human […] cells after 72 hrs by flow cytometric method; assay type: functional, cell-based; details: MHOM/CO/87/UA140, 72 h
Method in brief: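 PMA-treated U-937 cells (3 × 10^5 cells/mL) infected with stationary-phase GFP L. panamensis promastigotes (15:1), 3 h at 34 °C, then washed. After 24 h, compounds added at 50, 12.5, 3.125 and 0.78 µg/mL for 72 h at 37 °C. EC50 by Probit; triplicate, two experiments.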

Cryptococcus neoformans [2] = assay: Growth inhibition of Cryptococcus neoformans ATCC 32264 at 62.5 ug/ml incubated for 48 hrs under dark condition by broth microdilution method relative to control; assay type: functional; details: ATCC 32264, 48 h, read-out: GI; method in brief: as §2
Cryptococcus neoformans [3] = assay: Growth inhibition of Cryptococcus neoformans ATCC 32264 at 7.8 ug/ml incubated for 48 hrs under dark condition by broth microdilution method relative to control; assay type: functional; details: ATCC 32264, 48 h, read-out: GI; method in brief: as §2
Staphylococcus aureus [4] = assay: Antibacterial activity against vancomycin-intermediate Staphylococcus aureus after 24 hrs by resazurin dye based microdilution assay; assay type: functional; method in brief: as §1
U-937 = assay: Cytotoxicity against human U937 cells after 72 hrs by MTT assay; assay type: cell-based; details: u-937, 72 h
Method in brief: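 Exponentially growing U-937 at 1 × 10^5 cells/mL in RPMI-1640 with 10% FBS were exposed to 200, 50, 12.5 and 3.125 µg/mL for 72 h at 37 °C, 5% CO2. MTT for 3 h, stopped with isopropanol/SDS, formazan read at 570 nm, blank-corrected. LC50 by Probit from % viability against untreated cells. Triplicate, at least two independent experiments.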

Staphylococcus aureus [5] = assay: Antibacterial activity against methicillin-resistant Staphylococcus aureus ATCC 43300 after 24 hrs by resazurin dye based microdilution assay; assay type: functional; details: ATCC 43300, 24 h
Method in brief: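 Broth microdilution in Mueller Hinton broth, inoculum 5 × 10^5 – 8 × 10^5. Compound stocks diluted in MHB with 5% DMSO and 0.1% Tween 80. Incubation 24 h at 35-37 °C. MIC is the lowest concentration with visible growth inhibition and/or by resazurin (1 mg/mL) read-out. Gentamicin as control. Run in duplicate, replicated at least three times.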

Candida albicans [6] = assay: Growth inhibition of Candida albicans ATCC 10231 at 31.25 ug/ml incubated for 48 hrs under dark condition by broth microdilution method relative to control; assay type: functional; details: ATCC 10231, 48 h, read-out: GI; method in brief: as §2
Cryptococcus neoformans [7] = assay: Growth inhibition of Cryptococcus neoformans ATCC 32264 at 15.62 ug/ml incubated for 48 hrs under dark condition by broth microdilution method relative to control; assay type: functional; details: ATCC 32264, 48 h, read-out: GI; method in brief: as §2
Klebsiella pneumoniae [8] = assay: Antibacterial activity against ESBL positive Klebsiella pneumoniae ATCC 700603 after 24 hrs by resazurin dye based microdilution assay; assay type: functional; details: Klebsiella pneumoniae, 700603, 24 h; method in brief: as §1
Cryptococcus neoformans [9] = assay: Growth inhibition of Cryptococcus neoformans ATCC 32264 at 125 ug/ml incubated for 48 hrs under dark condition by broth microdilution method relative to control; assay type: functional; details: ATCC 32264, 48 h, read-out: GI; method in brief: as §2
Neisseria gonorrhoeae = assay: Antibacterial activity against beta lactamase positive Neisseria gonorrhoeae ATCC 31426 by oxidase test; assay type: functional
Method in brief: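 Agar dilution MIC on GC agar with 1% isovitalex containing increasing compound concentrations. Plates inoculated with about 1×10^4 CFU (5 µL). MIC is the lowest concentration that inhibited growth, with growth confirmed by oxidase test. Run in duplicate, repeated at least three times.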

Trypanosoma cruzi = assay: Antitrypanosomal activity against Trypanosoma cruzi Tulahuen intracellular amastigote harboring LacZ infected in human U937 cells after 72 hrs by CPRG/Nonidet reagent based spectrophotometric method; assay type: functional, cell-based; details: U-937, 72 h
Method in brief: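 U-937 cells at 2.5 × 10^5 cells/mL in RPMI-1640 with 10% serum and 0.1 µg/mL PMA were infected with β-galactosidase-transfected Tulahuen epimastigotes at 5 parasites per cell. Infected cells were exposed to 50, 12.5, 3.125 and 0.78 µg/mL for 72 h. CPRG (100 uM) and 0.1% Nonidet P-40 were added for 3 h, read at 570 nm. EC50 by Probit. Triplicate, at least two experiments; benznidazole as reference.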

Candida albicans [10] = assay: Growth inhibition of Candida albicans ATCC 10231 at 250 ug/ml incubated for 48 hrs under dark condition by broth microdilution method relative to control; assay type: functional; details: ATCC 10231, 48 h, read-out: GI; method in brief: as §2
Pseudomonas aeruginosa = assay: Antibacterial activity against Pseudomonas aeruginosa ATCC 27853 after 24 hrs by resazurin dye based microdilution assay; assay type: functional; details: ATCC 27853, 24 h; method in brief: as §1
Candida albicans [11] = assay: Growth inhibition of Candida albicans ATCC 10231 at 15.62 ug/ml incubated for 48 hrs under dark condition by broth microdilution method relative to control; assay type: functional; details: ATCC 10231, 48 h, read-out: GI; method in brief: as §2
Candida albicans [12] = assay: Growth inhibition of Candida albicans ATCC 10231 at 3.4 ug/ml incubated for 48 hrs under dark condition by broth microdilution method relative to control; assay type: functional; details: ATCC 10231, 48 h, read-out: GI
Candida albicans [13] = assay: Antifungal activity against Candida albicans ATCC 10231 incubated for 48 hrs under dark condition by broth microdilution method; assay type: functional; details: ATCC 10231, 48 h
Method in brief: (§3)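 CLSI M27-A3 broth microdilution in RPMI-1640, DMSO ≤1%, compounds at 250-0.98 µg/mL final. Inoculum 1-5 × 10^3 CFU/mL. Incubated 48 h at 30 °C in a moist dark chamber, read at OD405. MIC80 and MIC50 taken from % inhibition dose-response curves (mean ± SEM, triplicate). Amphotericin B was the positive control.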

Staphylococcus aureus [14] = assay: Antibacterial activity against methicillin-sensitive Staphylococcus aureus ATCC 25923 after 24 hrs by resazurin dye based microdilution assay; assay type: functional; details: ATCC 25923, 24 h; method in brief: as §1
Cryptococcus neoformans [15] = assay: Growth inhibition of Cryptococcus neoformans ATCC 32264 at 3.4 ug/ml incubated for 48 hrs under dark condition by broth microdilution method relative to control; assay type: functional; details: ATCC 32264, 48 h, read-out: GI
Candida albicans [16] = assay: Growth inhibition of Candida albicans ATCC 10231 at 125 ug/ml incubated for 48 hrs under dark condition by broth microdilution method relative to control; assay type: functional; details: ATCC 10231, 48 h, read-out: GI; method in brief: as §2
Cryptococcus neoformans [17] = assay: Antifungal activity against Cryptococcus neoformans ATCC 32264 incubated for 48 hrs under dark condition by broth microdilution method; assay type: functional; details: ATCC 32264, 48 h; method in brief: as §3
Cryptococcus neoformans [18] = assay: Growth inhibition of Cryptococcus neoformans ATCC 32264 at 31.25 ug/ml incubated for 48 hrs under dark condition by broth microdilution method relative to control; assay type: functional; details: ATCC 32264, 48 h, read-out: GI; method in brief: as §2
Candida albicans [19] = assay: Growth inhibition of Candida albicans ATCC 10231 at 7.8 ug/ml incubated for 48 hrs under dark condition by broth microdilution method relative to control; assay type: functional; details: ATCC 10231, 48 h, read-out: GI; method in brief: as §2
Klebsiella pneumoniae [20] = assay: Antibacterial activity against carbapenemase positive Klebsiella pneumoniae BAA 1705 after 24 hrs by resazurin dye based microdilution assay; assay type: functional; details: BAA 1705, 24 h; method in brief: as §1
Plasmodium falciparum = assay: Antiplasmodial activity against chloroquine-sensitive Plasmodium falciparum 3D7 assessed as reduction in parasitic LDH activity after 48 hrs by Malstat reagent based […] method; assay type: functional; details: 3D7, 48 h
Method in brief: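 Unsynchronized P. falciparum 3D7 at 0.5% parasitemia and 1% hematocrit in RPMI with 3% Albumax II. Exposed to 100, 25, 6.25 and 1.56 µg/mL for 48 h at 37 °C under 90% N2/5% CO2/5% O2. After three freeze-thaw cycles, LDH measured with Malstat and NBT/PES, 1 h in the dark, read at 650 nm. IC50 by Probit; triplicate, ≥2 experiments.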

Candida albicans [21] = assay: Growth inhibition of Candida albicans ATCC 10231 at 62.5 ug/ml incubated for 48 hrs under dark condition by broth microdilution method relative to control; assay type: functional; details: ATCC 10231, 48 h, read-out: GI; method in brief: as §2

Row | SMILES | MIC (Escherichia coli) | inhibition of growth at 250 µg/mL (Cryptococcus neoformans [1]) | EC50 (Leishmania panamensis) | inhibition of growth at 62.5 µg/mL (Cryptococcus neoformans [2]) | inhibition of growth at 7.8 µg/mL (Cryptococcus neoformans [3]) | MIC (Staphylococcus aureus [4]) | LC50 (U-937) | MIC (Staphylococcus aureus [5]) | inhibition of growth at 31.25 µg/mL (Candida albicans [6]) | inhibition of growth at 15.62 µg/mL (Cryptococcus neoformans [7]) | MIC (Klebsiella pneumoniae [8]) | inhibition of growth at 125 µg/mL (Cryptococcus neoformans [9]) | MIC (Neisseria gonorrhoeae) | EC50 (Trypanosoma cruzi) | inhibition of growth at 250 µg/mL (Candida albicans [10]) | MIC (Pseudomonas aeruginosa) | inhibition of growth at 15.62 µg/mL (Candida albicans [11]) | inhibition of growth at 3.4 µg/mL (Candida albicans [12]) | MIC50 (Candida albicans [13]) | MIC80 (Candida albicans [13]) | other results
1 | O=CN1N=C(c2ccccc2)CC1c1cccc(Nc2ccnc3cc(Cl)ccc23)c1 (stereo not given) | > 1000 µg/mL | 54.1% | 1.72 µg/mL (≈ 4.03 µM) | 34.4% | 11.2% | > 1000 µg/mL | 1.3 µg/mL (≈ 3.05 µM) | > 1000 µg/mL | 8.44% | 20.7% | > 1000 µg/mL | 47.2% | > 1000 µg/mL | > 0.6 µg/mL | 29.9% | > 1000 µg/mL | 4.31% | 2.19% | ≥ 250 µg/mL | ≥ 250 µg/mL | MIC (Staphylococcus aureus [14]): > 1000 µg/mL; inhibition of growth at 3.4 µg/mL (Cryptococcus neoformans [15]): 7.63%; inhibition of growth at 125 µg/mL (Candida albicans [16]): 16.9%; MIC50 (Cryptococcus neoformans [17]): 250 µg/mL (≈ 586 µM); MIC80 (Cryptococcus neoformans [17]): ≥ 250 µg/mL; inhibition of growth at 31.25 µg/mL (Cryptococcus neoformans [18]): 29.7%; inhibition of growth at 7.8 µg/mL (Candida albicans [19]): 4.3%; MIC (Klebsiella pneumoniae [20]): > 1000 µg/mL; EC50 (Plasmodium falciparum): 17.7 µg/mL (≈ 41.4 µM); inhibition of growth at 62.5 µg/mL (Candida albicans [21]): 10.1%
2 | Cc1ccc(C2=NN(c3ccc(Cl)cc3)C(c3cccc(Nc4ccnc5cc(Cl)ccc45)c3)C2)cc1 (stereo not given) | > 1000 µg/mL | 22.8% | 49.4 µg/mL (≈ 94.4 µM) | 12.9% | 6.57% | > 1000 µg/mL | > 200 µg/mL | > 1000 µg/mL | 8.37% | 6.99% | > 1000 µg/mL | 15.9% | > 1000 µg/mL | 21.9 µg/mL (≈ 41.9 µM) | 36.5% | > 1000 µg/mL | 7.27% | 0% | ≥ 250 µg/mL | ≥ 250 µg/mL | MIC (Staphylococcus aureus [14]): > 1000 µg/mL; inhibition of growth at 3.4 µg/mL (Cryptococcus neoformans [15]): 0%; inhibition of growth at 125 µg/mL (Candida albicans [16]): 16.2%; MIC50 (Cryptococcus neoformans [17]): ≥ 250 µg/mL; MIC80 (Cryptococcus neoformans [17]): ≥ 250 µg/mL; inhibition of growth at 31.25 µg/mL (Cryptococcus neoformans [18]): 10.9%; inhibition of growth at 7.8 µg/mL (Candida albicans [19]): 5.67%; MIC (Klebsiella pneumoniae [20]): > 1000 µg/mL; EC50 (Plasmodium falciparum): 13.7 µg/mL (≈ 26.2 µM); inhibition of growth at 62.5 µg/mL (Candida albicans [21]): 13.1%
